# The source made the active and inactive calls. No cut-off for these calls is given here.
# Assays:
# Tubulin (Bos taurus) [1] = target: T1, Tubulin (Bos taurus) (UniProt Q6B856+Q862L2+Q862F3); experiment: Inhibition of [3H]colchicine binding to bovine brain tubulin at 50 uM after 20 mins relative to control
# Method in brief: (§1)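 Reaction mixtures held 1 μM tubulin, 5 μM [³H]colchicine and test compound at 5 or 50 μM. Read-out was percent inhibition of colchicine binding.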
# [2] = Cytotoxicity against human PHA-stimulated PBL after 72 hrs by MTT assay; type: cell-based; details: PHA-stimulated peripheral blood lymphocytes (PBL)
# Method in brief: (§2)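 Lymphocytes from healthy donors were isolated on a Lymphoprep gradient and held overnight in RPMI-1640 with 10% FBS. Non-adherent cells were set at 5×10^5 cells/mL, either resting or stimulated with 2.5 μg/mL PHA. Cells were exposed to a range of compound concentrations for 72 h and viability read by MTT. GI50 is the mean ± SEM of three separate experiments.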
# CNS carcinoma cell = experiment: Cytotoxicity against human CNS cancer cells after 48 hrs by SRB assay; type: functional
# Method in brief: (§3)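 NCI-60 screen: single-dose pass at 10^-5 M, then a five-concentration assay from 10^-9 to 10^-4 M (highest 100 μM). Exposure was 48 h under standard NCI protocols. GI50, TGI and LC50 were derived per cell line and averaged by subpanel. Repeated tests are the mean of two experiments.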
# K562 [3] = experiment: Cell cycle arrest in human K562 cells assessed as mitotic index at IC50 by Giemsa staining-based assay (reference value: 3%); type: functional
# HeLa [4] = experiment: Cell cycle arrest in human HeLa cells assessed as reduction in accumulation of cells at S phase up to 1000 nM after 24 hrs by propidium iodide staining-based flow cytometric analysis; type: functional
# Method in brief: (§4)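 Cells exposed to a range of concentrations for 24 h (HeLa at 5×10^5 cells), then fixed in ice-cold 70% ethanol. Lysis buffer with RNase A and 0.1% Triton X-100 was applied before PI staining. DNA content was read by flow cytometry and G1/S/G2/M fractions taken from DNA histograms. Mean ± SEM of two independent experiments.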
# Melanoma cell line = experiment: Cytotoxicity against human melanoma cells after 48 hrs by SRB assay; type: functional; method in brief: as §3
# Leukemia cell = experiment: Cytotoxicity against human leukemia cells after 48 hrs by SRB assay; type: functional; method in brief: as §3
# Breast carcinoma cell = experiment: Cytotoxicity against human breast cancer cells after 48 hrs by SRB assay; type: functional; method in brief: as §3
# NSCLC = experiment: Cytotoxicity against human NSCLC cells after 48 hrs by SRB assay; type: functional; method in brief: as §3
# HeLa [5] = experiment: Induction of apoptosis in human HeLa cells assessed as decrease in Bcl-2 levels at 50 to 250 nM after 24 hrs by Western blot analysis; type: functional, cell-based
# Method in brief: (§5)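 HeLa cells treated 24 h, washed in ice-cold PBS and lysed on ice 30 min. Lysates were spun at 15000 x g, 4 °C. 10 µg protein run on SDS-PAGE and blotted to PVDF. Blots were blocked in 5% BSA overnight at 4 °C and probed 2 h at room temperature. Detection by HRP-secondary and ECL, with bands normalized to β-actin as fold of untreated. Three independent experiments, one-way ANOVA/Dunnett.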
# HeLa [6] = experiment: Induction of mitochondrial membrane depolarization in human HeLa cells at 250 to 500 nM after 6 to 48 hrs by JC-1 staining-based assay; type: functional, cell-based; details: TDE = time-dependent effect
# Method in brief: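 HeLa cells treated at 250-500 nM for 6, 12, 24 or 48 h, then stained with JC-1. Percentage of cells with low mitochondrial membrane potential measured by flow cytometry. Mean ± SEM of three independent experiments.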
# HeLa [7] = experiment: Induction of apoptosis in human HeLa cells assessed as decrease in Mcl-1 levels at 50 to 250 nM after 24 hrs by Western blot analysis; type: functional, cell-based; method in brief: as §5
# Tubulin (Bos taurus) [8] = target: T1, Tubulin (Bos taurus); experiment: Inhibition of [3H]colchicine binding to bovine brain tubulin at 5 uM after 20 mins relative to control; method in brief: as §1
# HeLa [9] = experiment: Induction of apoptosis in human HeLa cells assessed as increase in caspase-9 activity at 50 to 250 nM after 24 hrs by Western blot analysis; type: functional, cell-based; method in brief: as §5
# Tubulin = Tubulin (Bos taurus, UniProt Q6B856+Q862L2+Q862F3); experiment: Inhibition of bovine brain tubulin polymerization after 20 mins by spectrophotometric analysis
# Method in brief: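 Bovine brain tubulin (10 μM) in glutamate buffer preincubated with varying compound levels at 30 °C, then chilled to 0 °C. GTP added to 0.4 mM final, then warmed to 30 °C. Assembly followed by turbidity at 350 nm. IC50 is the concentration halving the extent of assembly after 20 min.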
# HeLa [10] = experiment: Induction of ROS generation in human HeLa cells at 250 nM after 12 to 24 hrs by H2-DCFDA staining-based assay; type: functional, cell-based
# Method in brief: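 HeLa cells treated 6, 12, 24 or 48 h, then loaded with H2-DCFDA and analysed by flow cytometry for ROS. Mean ± SEM of three independent experiments, compared against control.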
# A549 [11] = experiment: Cell cycle arrest in human A549 cells assessed as reduction in accumulation of cells at G1 phase up to 600 nM after 24 hrs by propidium iodide staining-based flow cytometric analysis; type: functional; method in brief: as §4
# K562 [12] = experiment: Cytotoxicity against human K562 cells after 16 hrs by SRB assay; details: K562, 16 h
# HT-29 [13] = experiment: Cell cycle arrest in human HT-29 cells assessed as reduction in accumulation of cells at G1 phase up to 1000 nM after 24 hrs by propidium iodide staining-based flow cytometric analysis; type: functional; method in brief: as §4
# HT-29 [14] = experiment: Cell cycle arrest in human HT-29 cells assessed as reduction in accumulation of cells at S phase up to 1000 nM after 24 hrs by propidium iodide staining-based flow cytometric analysis; type: functional; method in brief: as §4
# A549 [15] = experiment: Cell cycle arrest in human A549 cells assessed as reduction in accumulation of cells at S phase up to 600 nM after 24 hrs by propidium iodide staining-based flow cytometric analysis; type: functional; method in brief: as §4
# Ovarian carcinoma cell = experiment: Cytotoxicity against human ovarian cancer cells after 48 hrs by SRB assay; type: functional; method in brief: as §3
# A549 [16] = experiment: Induction of apoptosis in human A549 cells at 100 nM after 24 to 48 hrs by Annexin V-FITC/propidium iodide staining-based flow cytometric analysis; type: functional, cell-based
# Method in brief: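 A549 cells treated 24 or 48 h at 12.5–100 nM, then double-stained with annexin-V-FITC and PI. Phosphatidylserine exposure was read by flow cytometry. Mean ± SEM of three independent experiments.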
# A549 [17] = experiment: Cell cycle arrest in human A549 cells assessed as accumulation of cells at G2/M phase after 24 hrs by propidium iodide staining-based flow cytometric analysis; type: functional; method in brief: as §4
# K562 [18] = experiment: Cell cycle arrest in human K562 cells assessed as mitotic index at 10 times IC50 by Giemsa staining-based assay (reference value: 3%); type: functional
# HeLa [19] = experiment: Cell cycle arrest in human HeLa cells assessed as decrease in p-cdc25c expression at 50 to 250 nM after 24 hrs by Western blot analysis; type: functional, cell-based; method in brief: as §5
# HeLa [20] = experiment: Cell cycle arrest in human HeLa cells assessed as reduction in accumulation of cells at G1 phase up to 1000 nM after 24 hrs by propidium iodide staining-based flow cytometric analysis; type: functional; method in brief: as §4
# HeLa [21] = experiment: Induction of apoptosis in human HeLa cells assessed as increase in caspase-3 activity at 50 to 250 nM after 24 hrs by Western blot analysis; type: functional, cell-based; method in brief: as §5
# [22] = Cytotoxicity against human COLON cells after 48 hrs by SRB assay; type: functional; method in brief: as §3
# Prostatic carcinoma cell = experiment: Cytotoxicity against human prostate cancer cells after 48 hrs by SRB assay; type: functional; method in brief: as §3
# K562 [23] = experiment: Cytotoxicity against human K562 cells after 48 hrs by SRB assay; type: functional, cell-based
# Renal cancer cell line = experiment: Cytotoxicity against human renal cancer cells after 48 hrs by SRB assay; type: functional; method in brief: as §3
# K562 [24] = experiment: Cell cycle arrest in human K562 cells assessed as mitotic index at 5 times IC50 by Giemsa staining-based assay (reference value: 3%); type: functional
# HeLa [25] = experiment: Cell cycle arrest in human HeLa cells assessed as accumulation of cells at G2/M phase after 24 hrs by propidium iodide staining-based flow cytometric analysis; type: functional; method in brief: as §4
# [26] = Cytotoxicity against human PBL after 72 hrs by MTT assay; type: cell-based; details: peripheral blood lymphocytes (PBL); method in brief: as §2
# HT-29 [27] = experiment: Cell cycle arrest in human HT-29 cells assessed as accumulation of cells at G2/M phase after 24 hrs by propidium iodide staining-based flow cytometric analysis; type: functional; method in brief: as §4
# E0771 = experiment: Antitumor activity mouse E0771 cells implanted in C57BL/6 mouse assessed tumor growth inhibition at 30 mg/kg, ip dosed every other day for 20 days relative to control; type: functional; details: 480 h, read-out: TGI
# Method in brief: (§6)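 Syngeneic allograft: C57BL/6 mice, six weeks old, given 2.5×10^5 BL6-B16 or E0771 cells subcutaneously in the dorsolateral flank in PBS. Dosing began at about 100 mm³. Test compound or reference was given intraperitoneally every other day in 50 μL DMSO, with DMSO vehicle controls. Tumor volume was compared with the vehicle group, 5 animals per group, mean ± SEM, by 2-way ANOVA with Bonferroni correction.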
# B16-BL6 = experiment: Antitumor activity mouse B16-BL6 cells implanted in C57BL/6 mouse assessed tumor growth inhibition at 30 mg/kg, ip dosed every other day for 18 days relative to control; type: functional; details: 432 h, read-out: TGI; method in brief: as §6
# [28] = read-out: LC50 (the source's name)
compound,measurement,setting,value
O=C1Nc2c(ccc3ccccc23)/C1=C\c1c(-c2cccnc2)nc2sccn12,inhibition,Tubulin (Bos taurus) [1],56%
same,GI50 at 72 h,[2],2.5 µM
same,GI50,CNS carcinoma cell,1.16 µM
same,TGI,CNS carcinoma cell,13.9 µM
same,CC50,CNS carcinoma cell; [28],47.5 µM
same,Activity,K562 [3],22%
same,Activity,HeLa [4],Active
same,GI50,Melanoma cell line,1.65 µM
same,TGI,Melanoma cell line,17.6 µM
same,CC50,Melanoma cell line; [28],66.5 µM
same,GI50,Leukemia cell,0.11 µM
same,TGI,Leukemia cell,46.4 µM
same,GI50,Breast carcinoma cell,0.26 µM
same,LC50 (concentration killing 50% of cells),Breast carcinoma cell,70.8 µM
same,TGI,Breast carcinoma cell,20.1 µM
same,GI50,NSCLC,1.78 µM
same,LC50,NSCLC,61.7 µM
same,TGI,NSCLC,16.2 µM
same,Activity,HeLa [5],Active
same,Activity,HeLa [6],Tde
same,Activity,HeLa [7],Active
same,inhibition,Tubulin (Bos taurus) [8],31%
same,Activity,HeLa [9],Active
same,IC50,Tubulin,2.2 µM
same,Activity,HeLa [10],Active
same,Activity,A549 [11],Active
same,IC50,K562 [12],0.2 µM
same,Activity,HT-29 [13],Active
same,Activity,HT-29 [14],Active
same,Activity,A549 [15],Active
same,GI50,Ovarian carcinoma cell,1.21 µM
same,LC50 (50% lethal concentration),Ovarian carcinoma cell,41.2 µM
same,TGI,Ovarian carcinoma cell,12.3 µM
same,Activity,A549 [16],Active
same,Activity,A549 [17],Dose-dependent effect
same,Activity,K562 [18],78%
same,Activity,HeLa [19],Active
same,Activity,HeLa [20],Active
same,Activity,HeLa [21],Active
same,GI50,[22],0.15 µM
same,TGI,[22],9.42 µM
same,CC50,[22]; [28],49 µM
same,GI50,Prostatic carcinoma cell,0.1 µM
same,TGI,Prostatic carcinoma cell,11.1 µM
same,CC50,Prostatic carcinoma cell; [28],33.4 µM
same,Activity,K562 [23],Dose-dependent effect
same,GI50,Renal cancer cell line,1.24 µM
same,LC50 (50% lethal concentration),Renal cancer cell line,49.2 µM
same,TGI,Renal cancer cell line,15.9 µM
same,Activity,K562 [24],64%
same,Activity,HeLa [25],Dose-dependent effect
same,GI50 at 72 h,[26],3.1 µM
same,Activity,HT-29 [27],Dose-dependent effect
COc1ccc(/C=C\c2cc(OC)c(OC)c(OC)c2)cc1O [COMBRETASTATIN A4],Activity,K562 [3],15%
same,IC50,K562 [12],0.004 µM
same,Activity,K562 [18],61%
same,inhibition in vivo at 30 mg/kg,E0771,30.9%
same,Activity,K562 [23],Dose-dependent effect
same,Activity,K562 [24],32%
same,inhibition in vivo at 30 mg/kg,B16-BL6,16 to 18%

# From ChEMBL document CHEMBL4316599, “Synthesis, in vitro and in vivo biological evaluation of substituted 3-(5-imidazo[2,1-b]thiazolylmethylene)-2-indolinones as new potent anticancer agents” (Eur J Med Chem, 2019)
